Most compounds without a hit are left out; they make up all but 3.5% or so of the library.
MrgX1 antagonist – antagonists of human MrgX1 receptor, primary screen, HEK293 cells, Fluo-4 calcium flux. Mas-related G-protein coupled receptor member X1 (Homo sapiens), Q96LB2. BAM8-22 antagonism; hits give low values. B-score at 10 µM. actives 1.3% (n = 310,000);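 active = calcium-response B-score plate-corrected more than 3 library SD below zero, starting fluorescence within 5 deviations, no agonist response on first addition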;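 also: peak minus trough fluorescence over baseline after final BAM8-22 challenge near maximal dose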
MrgX1 ag – agonists of human MrgX1 receptor, primary screen, HEK293 cells, Fluo-4 calcium flux; B-score at 10 µM; Fluo-4 calcium fluorescence, agonist mode; hits give high values; actives 0.44% (n = 310,000); AID 588627, 2011;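 active = calcium response B-score plate-corrected fluorescence ratio at least 3 library SD, with starting fluorescence B-score inside 5 SD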
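Assay system: MrgX1-expressing HEK293 cells / Amount: fifteen thousand cells per well / Doses: test compound in the initial addition of three / Timing: cells plated overnight, dye loaded 0.5 h 37 °C, 0.5 h room temperature / Technique: kinetic calcium dye fluorescence, Fluo-4 NW / Control set: positive and negative controls per plate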
RGS4 block – RGS4 inhibitors, primary screen, cell-based, HEK293 M3R inducible RGS4, calcium flux. Fluo-4 calcium flux; hits give high values; triggered by carbachol at its EC20. B-score at 10 µM. actives 0.45% (n = 310,000). AID 463165, 2010;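 active = B-score, a plate-corrected calcium signal, over three deviations above library mean, with baseline fluorescence within five deviations of library mean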;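 also: RGS4 expression induced by doxycycline in cells with stable M3 receptor; B-score is computed from the integrated fluorescence ratio over baseline after carbachol; higher B-score means a larger calcium signal and so more RGS4 inhibition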
Target sequence (P49798 whole entry, looked up): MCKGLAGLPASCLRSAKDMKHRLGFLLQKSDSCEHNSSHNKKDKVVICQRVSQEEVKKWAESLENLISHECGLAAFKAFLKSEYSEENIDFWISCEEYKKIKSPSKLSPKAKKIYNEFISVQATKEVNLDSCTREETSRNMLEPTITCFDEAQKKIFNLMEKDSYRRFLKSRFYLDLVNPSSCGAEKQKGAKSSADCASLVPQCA
MrgX1 allo act – positive allosteric modulators of MrgX1, primary screen, HEK293 cells, Fluo-4 calcium flux | FDSS; hits give high values | B-score at 10 µM | actives 0.63% (n = 310,000) | AID 588675, 2011;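 active = plate-corrected calcium response at least 3 library SD above typical, normal starting fluorescence, not activating the receptor alone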;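 also: compound read alongside a low EC10 to EC30 dose of BAM8-22 agonist; peak minus trough fluorescence over baseline measured at the second addition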
RGS4 pot – RGS4 potentiators or activators, primary screen, cell-based, HEK293 M3R inducible RGS4, calcium flux | actives 0.92% (n = 310,000) | B-score at 10 µM | carbachol calcium flux Fluo4; hits give low values;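 active = B-score of the integrated calcium signal more than 4 SD below the library mean, with starting fluorescence not abnormally high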;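 also: negative B-score means reduced calcium response which marks RGS4 activation or potentiation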
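test system = M3R-expressing HEK293 line, RGS4 induced by doxycycline | probe or stimulus = carbachol at ECmax as muscarinic agonist stimulus | timing = dye loading 30 min 37 °C, buffer rest 30 min RT | signal = calcium dye Fluo4 fluorescence | evaluation = B score from integrated fluorescence ratio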
Large screens that a line does not name were inactive.

O=C(NCCO)c1ccc2nc(-c3ccco3)c(-c3ccco3)nc2c1	none
CCOc1ccc(NC(=O)[C@H](Cc2ccccc2)NC(=O)C2CCNCC2)cc1	none
CCCCSc1nc2sc3c(c2c(=O)n1-c1ccccc1)CCN(C)C3	RGS4 pot -7.3
COc1ccc(OC)c(S(=O)(=O)N2CCN(c3ccccc3)CC2)c1	none
CCOc1ccc(/C=C2/C(=O)N(c3ccc(OC)cc3)C(=S)N2CC(=O)OC)cc1OCC	MrgX1 antagonist -6.4
Nc1nonc1-n1nnc(C(=O)N/N=C/c2ccc(O)cc2)c1CN1CCCCCC1	MrgX1 antagonist -8.63
COc1ccc(-c2nc3ccccn3c2NC2CCCCC2)cc1SC1CCCCC1	RGS4 pot -7.9
COC(=O)c1cccc(NC(=O)CCNC(=O)c2ccc([N+](=O)[O-])cc2)c1	MrgX1 antagonist -7.8
COc1ccccc1NC(=O)COc1cccc2c1CCNC2=O	none
O=C(COc1cccc(Cl)c1)NNC(=S)Nc1ccccc1	MrgX1 allo act 8.7
Cc1ccc(C)c(OCCC(=O)OCC(=O)NCc2ccc(F)cc2)c1	none
CN1C(=O)S/C(=C/c2cccnc2)C1=O	none
COC(=O)C1=C(C)NC(C)=C(C(=O)OCC(C)C)C1c1ccccc1[N+](=O)[O-] (configuration not stated)	MrgX1 ag 30.9
C=C(C)CSc1nc2sc3c(c2c(=O)n1-c1ccc(C)cc1)CCN(C)C3	RGS4 pot -10 (no result: MrgX1 antagonist, MrgX1 ag, MrgX1 allo act)
CSc1nsc2nc(=O)c(/C=C3\C(C)=Nc4ccccc43)c(N)n12	none (no result: MrgX1 antagonist, MrgX1 ag, MrgX1 allo act)
Cc1csc(SCC(=O)NC2CCC(C)CC2)n1 (configuration not stated)	none
COc1ccc(OCCOC(=O)c2cc(S(=O)(=O)N3CCOCC3)c(Cl)cc2Cl)cc1	none
Cc1ccc([N+](=O)[O-])cc1S(=O)(=O)Nc1ccc(-c2ccc(N3CCCC3)nn2)cc1	MrgX1 allo act 16
CC(c1ccccc1)C1C(C#N)=C(N)OC2=C1C(=O)CC(C)(C)C2 (configuration not stated)	none
Cc1sc2ncnc(N3CCC(C(=O)NNC(=O)COc4cccc(C(F)(F)F)c4)CC3)c2c1C	none
CC(NC(=O)c1sc2cc([N+](=O)[O-])ccc2c1Cl)C(C)(C)C (configuration not stated)	MrgX1 allo act 6.88
COC(=O)c1ccc(OC)c(CN2CCCN(Cc3cc(C)ccc3C)S2(=O)=O)c1	none
Brc1ccccc1/C=N/Nc1ccc2ccccc2n1	MrgX1 allo act 11
C/C(=N\NC(=O)c1sccc1-n1cccc1)c1cccs1	none
CC(=O)Nc1ccc(OCCOc2ccc(/C=C3\C(=N)N4N=C(C)SC4=NC3=O)cc2)cc1	MrgX1 allo act 9.47
O=C(c1cccs1)c1no[n+]([O-])c1C(=O)c1cccs1	MrgX1 ag 99, RGS4 pot -7
CN1/C(=C/C=C(/C#N)C(N)=O)C(C)(C)c2ccccc21	MrgX1 ag 33
Cc1ccc(-c2nn(-c3ccccc3)cc2/C=C2\SC(=S)N(CC(=O)O)C2=O)cc1	none
Cc1ccc(C(=O)N2CCN=C2SCc2ccc([N+](=O)[O-])cc2)cc1	MrgX1 antagonist -7.1
CC1CN(C2=NC(=O)/C(=C/c3ccncc3)S2)CC(C)O1 (configuration not stated)	none
OC(c1ccccc1)(C1CCCCC1)C(CN1CCOCC1)c1ccccc1 (configuration not stated)	MrgX1 antagonist -8.2
Cc1noc(C)c1CSCC(=O)Nc1cc(Cl)ccc1N1CCCCC1	none
COc1cc(/C=C2\SC(=N)N(c3ccc(F)cc3)C2=O)ccc1O	MrgX1 antagonist -4.88
CCOc1ccc(NC(=O)CSc2nnc(CCNC(=O)c3ccc(OC)cc3)n2C)cc1	MrgX1 antagonist -6.3
Oc1ccccc1N1CCN(c2ncnc3scc(-c4ccccc4)c23)CC1	RGS4 pot -7.36

Screens deposited in PubChem BioAssay by Johns Hopkins Ion Channel Center.
